# Measured values: ChEMBL document CHEMBL4138314, “Synthesis and Evaluation of N-Phenyl-3-sulfamoyl-benzamide Derivatives as Capsid Assembly Modulators Inhibiting Hepatitis B Virus (HBV)” (J Med Chem, 2018)
# Active and inactive are the calls of the source. The rule behind the calls is not given here.
# How the values were obtained:
# [1] = tested on: HBV genotype D; assay: Antiviral activity against HBV genotype D infected in human HepG2.2.15 cells assessed as inhibition of viral DNA level treated twice for 3 days measured after 6 days by real time PCR; type: functional, organism-based; details: Hepatitis B virus
# [2] = Kinetic solubility of the compound at pH 7.4 after 4 hrs by UPLC-UV analysis; type: physicochemical; details: buffer, read-out: Kinetic_solubility
# [3] = Drug metabolism in human liver microsomes at 1 uM after 15 mins by LC-MS/MS analysis; type: ADME, microsome; details: read-out: Drug metabolism
# In short: (§1)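 Compound incubated 15 min with human or mouse liver microsomes; stability expressed as percent turnover (metabolised) at 15 min.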
# [4] = Cytotoxicity against human HepG2 cells after 4 days by resazurin assay; type: cell-based
# [5] = Drug metabolism in mouse liver microsomes at 1 uM after 15 mins by LC-MS/MS analysis; type: ADME, microsome; details: read-out: Drug metabolism; in short: as §1
# [6] = tested on: Hepatitis B virus; assay: Antiviral activity against Hepatitis B virus infected in human HepG2.117 cells assessed as inhibition of viral DNA level after 3 days by real time PCR; type: functional, organism-based; details: HepG2.117, 72 h
# [7] = tested on: Hepatitis B virus; assay: Induction of HBV capsid core protein CP149 aggregation assessed as ratio between area under the curve for observed amount of core dimer and area under the curve for aggregated core protein at 20 uM after 24 hrs by size exclusion chromatographic analysis
# In short: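 Recombinant HBV core assembly domain (aa 1–149, Cp149) was incubated with compound at 20 µM for 24 h, with a no-compound control run in parallel. Size exclusion chromatography gave the ratio of Cp149 dimer AUC to aggregated Cp149 AUC.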
# [8] = molecular target: Core antigen (Hepatitis B virus) (UniProt Q03732); assay: Induction of HBV Maleimidyl BoDIPY-FL-labeled capsid Cp*150 mutant aggregation incubated for 30 mins measured every 10 secs for 30 mins by fluorescence quenching assay
# Core antigen (Hepatitis B virus), sequence (Q03732 as listed by the source): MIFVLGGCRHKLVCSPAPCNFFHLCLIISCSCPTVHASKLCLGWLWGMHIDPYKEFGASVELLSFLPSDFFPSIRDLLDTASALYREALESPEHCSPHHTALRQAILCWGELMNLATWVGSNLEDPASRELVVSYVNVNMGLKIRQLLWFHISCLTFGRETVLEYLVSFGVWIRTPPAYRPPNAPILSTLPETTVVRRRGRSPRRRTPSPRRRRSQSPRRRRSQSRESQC
SMILES,EC50 [1],solubility kinetic at 4 h [2],"metabolised at 0.25 h, 1 µM [3]",CC50 at 96 h [4],"metabolised at 0.25 h, 1 µM [5]",EC50 [6],Ratio [7],Activity [8]
O=C(Nc1ccc(F)cc1)c1cccc(S(=O)(=O)N2CCCCC2)c1,4.5 µM,9 µM,65%,70.4 µM,99%,2.7 µM,0.4,–
O=C(Nc1ccc(F)cc1)c1cccc(S(=O)(=O)NC2CCC2)c1,0.83 µM,84 µM,51%,57.7 µM,99%,0.9 µM,–,–
CN(C(=O)c1cccc(S(=O)(=O)NC2CCCC2)c1)c1ccc(F)cc1,89.6 µM,> 100 µM,100%,> 25 µM,100%,> 25 µM,–,inactive
O=C(Nc1cccc(S(=O)(=O)NC2CCCCC2)c1)c1ccc(F)cc1,8 µM,22 µM,91%,> 25 µM,100%,> 25 µM,–,–
O=C(Nc1ccc(F)cc1)c1cccc(S(=O)(=O)NC2COC2)c1,2.1 µM,> 100 µM,14%,> 100 µM,21%,3.05 µM,0.8,–
O=C(Nc1ccc(F)cc1)c1cccc(S(=O)(=O)N[C@@H]2CCOC2)c1,1.18 µM,> 100 µM,21%,> 100 µM,24%,2.03 µM,–,–
CN(c1cccc(C(=O)Nc2ccc(F)cc2)c1)S(=O)(=O)C1CCCC1,7.5 µM,53 µM,86%,43.2 µM,99%,16.3 µM,2,–
O=C(Nc1ccc(F)cc1)c1cc(S(=O)(=O)NC2CCCCC2)ccc1F,0.78 µM,58 µM,61%,> 50 µM,79%,1.3 µM,0.3,–
O=C(Nc1ccc(F)cc1)c1cccc(S(=O)(=O)N2CCOCC2)c1,8.49 µM,> 100 µM,27%,> 100 µM,69%,11 µM,0.6,–
O=C(Nc1ccc(F)cc1)c1cccc(S(=O)(=O)NC2CCOCC2)c1,0.93 µM,> 100 µM,14%,> 100 µM,48%,1.67 µM,–,–
O=C(Nc1ccc(F)cc1)c1cc(S(=O)(=O)NC2CCCC2)ccc1F,0.36 µM,82 µM,36%,> 25 µM,77%,0.66 µM,–,–
CN1CCC(NS(=O)(=O)c2cccc(C(=O)Nc3ccc(F)cc3)c2)CC1,5.3 µM,94 µM,10%,> 100 µM,13%,16 µM,4.2,–
O=C(Nc1cccc(F)c1)c1cccc(S(=O)(=O)NC2CCCC2)c1,0.27 µM,57 µM,88%,> 25 µM,100%,0.43 µM,–,–
O=C(Nc1ccc(F)cc1)c1cccc(S(=O)(=O)N2CCCC2)c1,4.53 µM,48 µM,44%,96.9 µM,96%,3.03 µM,–,–
O=C(Nc1ccc(F)cc1)c1cccc(S(=O)(=O)NC2CCCC2)c1,0.47 µM,83 µM,50%,32.7 µM,91%,0.6 µM,–,–
CC1(NS(=O)(=O)c2cccc(C(=O)Nc3ccc(F)cc3)c2)COC1,0.96 µM,> 100 µM,3%,> 100 µM,29%,0.93 µM,0.5,–
CCC(CC)NS(=O)(=O)c1cccc(C(=O)Nc2ccc(F)cc2)c1,0.75 µM,15 µM,53%,40.3 µM,99%,3.63 µM,–,–
CN(C1CCCC1)S(=O)(=O)c1cccc(C(=O)Nc2ccc(F)cc2)c1,2.6 µM,19 µM,98%,23.8 µM,100%,11.1 µM,–,–

SMILES,EC50 [1],solubility kinetic at 4 h [2],"metabolised at 0.25 h, 1 µM [3]",CC50 at 96 h [4],"metabolised at 0.25 h, 1 µM [5]",EC50 [6],Ratio [7],Activity [8]
O=C(NC1CCCCC1)c1cc(S(=O)(=O)NC2CCCCC2)ccc1F,28.8 µM,–,–,> 25 µM,–,> 25 µM,–,–
CC[C@@H](C)NS(=O)(=O)c1cccc(C(=O)Nc2ccc(F)cc2)c1,0.34 µM,59 µM,21%,46 µM,88%,0.89 µM,–,–
CC(=O)N1CCN(S(=O)(=O)c2cccc(C(=O)Nc3ccc(F)cc3)c2)CC1,7.1 µM,86 µM,19%,> 100 µM,52%,6.3 µM,0.9,–
O=C(NCc1ccccc1)c1cc(S(=O)(=O)NC2CCCCC2)ccc1F,> 100 µM,29 µM,74%,93.9 µM,–,–,8.4,–
O=C(Nc1ccc(F)cc1)c1cccc(S(=O)(=O)NC2CCCCC2)c1,–,43 µM,69%,> 25 µM,93%,0.58 µM,0.2,–
O=C(Nc1cccc(S(=O)(=O)NC2CCCCC2)c1)c1ccccc1,9.6 µM,10 µM,99%,> 25 µM,100%,> 25 µM,7,–
Cc1ccc(NC(=O)c2cccc(S(=O)(=O)NC3CCCC3)c2)cc1F,1.99 µM,12 µM,67%,> 25 µM,99%,15.3 µM,–,–
CC(=O)N1CCC(NS(=O)(=O)c2cccc(C(=O)Nc3ccc(F)cc3)c2)CC1,6.77 µM,> 100 µM,0%,> 100 µM,23%,4.68 µM,2.9,–
CN(C)S(=O)(=O)c1cccc(C(=O)Nc2ccc(F)cc2)c1,5.02 µM,43 µM,50%,> 100 µM,89%,2.99 µM,1.4,–
O=C(Nc1ccc(F)cc1)c1cccc(S(=O)(=O)N[C@H]2CCOC2)c1,0.54 µM,> 100 µM,32%,> 100 µM,29%,1.36 µM,–,–
O=C(Nc1ccc(F)cc1)c1cccc(NS(=O)(=O)C2CCCCC2)c1,1.1 µM,86 µM,46%,33.6 µM,91%,2.2 µM,0.3,–
O=C(Nc1ccc(F)cc1)c1cccc(NC(=O)C2CCCCC2)c1,62.2 µM,7 µM,55%,57.7 µM,87%,> 25 µM,7.2,–
O=C(Nc1ccc(F)cc1)c1cccc(NS(=O)(=O)C2CCCC2)c1,1.2 µM,92 µM,4%,> 50 µM,93%,1.2 µM,–,–
CC(C)NS(=O)(=O)c1cccc(C(=O)Nc2ccc(F)cc2)c1,0.74 µM,> 100 µM,16%,57.5 µM,61%,0.96 µM,–,–
O=C(Nc1ccccc1)c1cc(S(=O)(=O)NC2CCCCC2)ccc1F,0.66 µM,21 µM,63%,> 25 µM,100%,0.6 µM,0.1,–
O=S(=O)(NC1CCCCC1)c1ccc(F)c(-c2ncc(-c3ccccc3)[nH]2)c1,1.7 µM,3 µM,75%,19.2 µM,99%,23.3 µM,10.2,–
CC(C)(C)NS(=O)(=O)c1cccc(C(=O)Nc2ccc(F)cc2)c1,1.24 µM,1 µM,15%,52.5 µM,31%,2.28 µM,0.9,–
CC[C@H](C)NS(=O)(=O)c1cccc(C(=O)Nc2ccc(F)cc2)c1,0.75 µM,92 µM,18%,39.6 µM,82%,8.63 µM,–,–
